Measurements taken from ChEMBL document CHEMBL1811868, “Structure-activity relationship of 2-hydroxy-2-aryl-2,3-dihydro-imidazo[1,2-a]pyrimidinium salts and 2N-substituted 4(5)-aryl-2-amino-1H-imidazoles as inhibitors of biofilm formation by Salmonella Typhimurium and Pseudomonas aeruginosa” (Bioorg Med Chem, 2011).
Activity calls are given as the source filed them. Unless noted, no cut-off for these calls is given here.

How the values were obtained:
[1] = tested on: Salmonella typhimurium; experiment: Antimicrobial activity against Salmonella Typhimurium ATCC 14028 assessed as inhibition of planktonic cell growth at 20 uM after 24 hrs by […]; assay type: functional, organism-based; conditions: Salmonella enterica subsp. enterica serovar Typhimurium
In short: (§1)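 Planktonic growth was followed by Bioscreen growth curves, not by crystal violet. Overnight cultures were diluted 1:200 in TSB 1/20 and received compound serially diluted in DMSO or EtOH, in triplicate, with solvent controls. Plates were shaken at 25 °C for at least 24 h, reading A600 every 15 min.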

[2] = tested on: Pseudomonas aeruginosa; experiment: Antimicrobial activity against Pseudomonas aeruginosa PA14 assessed as inhibition of biofilm formation after 24 hrs by spectrophotometry; assay type: functional, organism-based; conditions: PA14, 24 h
In short: (§2)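 Static peg-lid biofilm prevention assay. Twofold serial dilutions in TSB diluted 1/20, 2–3 repeats per compound. Overnight S. Typhimurium ATCC14028 (LB-grown) or P. aeruginosa PA14 (TSB-grown) cultures were diluted 1:100, giving ~10^6 cells/well, then incubated 24 h at 25 °C without shaking. Pegs were PBS-washed, stained 30 min with 0.1% crystal violet, extracted with 30% acetic acid and read at OD570. IC50 was fitted from the concentration gradient.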

[3] = tested on: Pseudomonas aeruginosa; experiment: Antimicrobial activity against Pseudomonas aeruginosa PA14 assessed as inhibition of planktonic cell growth at 40 uM after 24 hrs by […]; assay type: functional, organism-based; in short: as §1
[4] = tested on: Salmonella typhimurium; experiment: Antimicrobial activity against Salmonella Typhimurium ATCC 14028 assessed as inhibition of planktonic cell growth at IC50 after 24 hrs by […]; assay type: functional, organism-based; conditions: Salmonella enterica subsp. enterica serovar Typhimurium; in short: as §1
[5] = tested on: Pseudomonas aeruginosa; experiment: Antimicrobial activity against Pseudomonas aeruginosa PA14 assessed as inhibition of planktonic cell growth at IC50 after 24 hrs by […]; assay type: functional, organism-based; in short: as §1
[6] = tested on: Salmonella typhimurium; experiment: Antimicrobial activity against Salmonella Typhimurium ATCC 14028 assessed as inhibition of biofilm formation after 24 hrs by spectrophotometry; assay type: functional, organism-based, Salmonella enterica subsp. enterica serovar Typhimurium; conditions: Salmonella enterica, ATCC 14028, 24 h; in short: as §2
[7] = tested on: Salmonella typhimurium; experiment: Antimicrobial activity against Salmonella Typhimurium ATCC 14028 assessed as inhibition of planktonic cell growth at 80 uM after 24 hrs by […]; assay type: functional, organism-based; conditions: Salmonella enterica subsp. enterica serovar Typhimurium; in short: as §1
[8] = tested on: Pseudomonas aeruginosa; experiment: Antimicrobial activity against Pseudomonas aeruginosa PA14 assessed as inhibition of planktonic cell growth at 80 uM after 24 hrs by […]; assay type: functional, organism-based; in short: as §1
[9] = tested on: Salmonella typhimurium; experiment: Antimicrobial activity against Salmonella Typhimurium ATCC 14028 assessed as inhibition of planktonic cell growth at 40 uM after 24 hrs by […]; assay type: functional, organism-based; conditions: Salmonella enterica subsp. enterica serovar Typhimurium; in short: as §1
[10] = tested on: Pseudomonas aeruginosa; experiment: Antimicrobial activity against Pseudomonas aeruginosa PA14 assessed as inhibition of planktonic cell growth at 5 uM after 24 hrs by […]; assay type: functional, organism-based; in short: as §1
[11] = tested on: Pseudomonas aeruginosa; experiment: Antimicrobial activity against Pseudomonas aeruginosa PA14 assessed as inhibition of planktonic cell growth at 10 uM after 24 hrs by […]; assay type: functional, organism-based; in short: as §1
[12] = tested on: Pseudomonas aeruginosa; experiment: Antimicrobial activity against Pseudomonas aeruginosa PA14 assessed as inhibition of planktonic cell growth at 20 uM after 24 hrs by […]; assay type: functional, organism-based; in short: as §1
[13] = tested on: Pseudomonas aeruginosa; experiment: Antimicrobial activity against Pseudomonas aeruginosa PA14 assessed as inhibition of planktonic cell growth at 100 uM after 24 hrs by […]; assay type: functional, organism-based; in short: as §1
[14] = tested on: Pseudomonas aeruginosa; experiment: Antimicrobial activity against Pseudomonas aeruginosa PA14 assessed as inhibition of biofilm formation at 25 to 50 uM after 24 hrs by spectrophotometry; assay type: functional; in short: as §2
[15] = tested on: Salmonella typhimurium; experiment: Antimicrobial activity against Salmonella Typhimurium ATCC 14028 assessed as inhibition of planktonic cell growth at 200 uM after 24 hrs by […]; assay type: functional, organism-based; conditions: Salmonella enterica subsp. enterica serovar Typhimurium; in short: as §1
[16] = tested on: Salmonella typhimurium; experiment: Antimicrobial activity against Salmonella Typhimurium ATCC 14028 assessed as inhibition of planktonic cell growth at 150 uM after 24 hrs by […]; assay type: functional, organism-based; conditions: Salmonella enterica subsp. enterica serovar Typhimurium; in short: as §1

IC50 [2] | IC50 [6] | Compound | growth inhibition (GI) [4] | growth inhibition (GI) [5] | other results
7.9 µM | 5.7 µM | Clc1ccc(-c2cnc(NC3CCCC3)[nH]2)cc1Cl | inactive | inactive | growth inhibition (GI) [1]: inactive; growth inhibition (GI) [3]: inactive
48.6 µM | 58.4 µM | O[C@@]1(c2ccccc2)C[n+]2cccnc2N1C1CCCCCCC1 | Active | Active | growth inhibition (GI) [7]: Active; growth inhibition (GI) [8]: Active
41.9 µM | 41.8 µM | O[C@@]1(c2ccc(Cl)cc2)C[n+]2cccnc2N1C1CCCC1 | Active | Active | growth inhibition (GI) [7]: Active; growth inhibition (GI) [8]: Active
20.2 µM | 11.8 µM | O=[N+]([O-])c1ccc(-c2cnc(NC3CCCC3)[nH]2)cc1 | inactive | inactive | growth inhibition (GI) [1]: inactive
– | – | Nc1ncc(-c2ccc(Cl)cc2)[nH]1 | inactive | inactive | growth inhibition (GI) [9]: inactive; growth inhibition (GI) [10]: inactive
> 800 µM | 44.6 µM | CCCCCCCCNc1ncc(-c2cccc(Br)c2)[nH]1 | inactive | – | growth inhibition (GI) [7]: inactive
– | – | Nc1ncc(-c2ccc(Br)cc2)[nH]1 | – | inactive | growth inhibition (GI) [3]: Active; growth inhibition (GI) [11]: inactive
9.8 µM | 7.1 µM | CCCCNc1ncc(-c2ccc(Br)cc2)[nH]1 | inactive | inactive | growth inhibition (GI) [1]: inactive; growth inhibition (GI) [12]: inactive
46.3 µM | 52.6 µM | CCCCNc1ncc(-c2ccc(OC)cc2)[nH]1 | inactive | inactive | growth inhibition (GI) [7]: inactive; growth inhibition (GI) [8]: inactive
10.8 µM | 15.5 µM | CCCCNc1ncc(-c2ccc(F)cc2)[nH]1 | inactive | inactive | growth inhibition (GI) [3]: inactive; growth inhibition (GI) [7]: inactive
0.9 µM | 2 µM | CC(C)CNc1ncc(-c2ccc(Cl)cc2)[nH]1 | inactive | inactive | growth inhibition (GI) [1]: inactive; growth inhibition (GI) [9]: Active; growth inhibition (GI) [10]: inactive
33.8 µM | 52.9 µM | c1ccc(-c2cnc(NC3CCCC3)[nH]2)cc1 | inactive | inactive | growth inhibition (GI) [3]: inactive; growth inhibition (GI) [7]: inactive
– | – | Nc1ncc(-c2ccc([N+](=O)[O-])cc2)[nH]1 | inactive | inactive | growth inhibition (GI) [3]: inactive; growth inhibition (GI) [9]: Active; growth inhibition (GI) [13]: Active
1.2 µM | 4.9 µM | CC(C)CNc1ncc(-c2ccccc2)[nH]1 | inactive | inactive | growth inhibition (GI) [9]: inactive; growth inhibition (GI) [10]: inactive
7.2 µM | 12.1 µM | Brc1ccc(-c2cnc(NC3CCCC3)[nH]2)cc1 | inactive | inactive | growth inhibition (GI) [1]: inactive; growth inhibition (GI) [12]: inactive
27.7 µM | 10.9 µM | CCCNc1ncc(-c2ccc(Cl)c(Cl)c2)[nH]1 | inactive | – | growth inhibition (GI) [1]: inactive
0.7 µM | 2.2 µM | CCCCCNc1ncc(-c2ccc(Cl)c(Cl)c2)[nH]1 | – | inactive | growth inhibition (GI) [10]: inactive

IC50 [2] | IC50 [6] | Compound | growth inhibition (GI) [4] | growth inhibition (GI) [5] | other results
> 800 µM | 24.6 µM | CCCCCCCCCCCN1c2nccc[n+]2C[C@@]1(O)c1ccccc1.[Br-] | Active | – | growth inhibition (GI) [9]: Active; growth inhibition (GI) [14]: > 25%
> 800 µM | 27.5 µM | CCCCCCCCCCCCN1c2nccc[n+]2C[C@@]1(O)c1ccccc1.[Br-] | Active | – | growth inhibition (GI) [9]: Active; growth inhibition (GI) [14]: > 25%
> 800 µM | 180 µM | CCCCCCCCCCCCCCN1c2nccc[n+]2C[C@@]1(O)c1ccccc1.[Br-] | – | – | growth inhibition (GI) [14]: > 25%
1.2 µM | 2.9 µM | CC(C)CNc1ncc(-c2ccc(Br)cc2)[nH]1 | inactive | inactive | growth inhibition (GI) [1]: inactive; growth inhibition (GI) [9]: Active; growth inhibition (GI) [10]: inactive
15.8 µM | 191 µM | CSc1ccc(-c2cnc(NC3CCCCC3)[nH]2)cc1 | – | inactive | growth inhibition (GI) [12]: inactive
> 800 µM | 81.6 µM | CCCCCCCCCCCCCN1c2nccc[n+]2C[C@@]1(O)c1ccccc1.[Br-] | – | – | growth inhibition (GI) [14]: > 25%
25 µM | 10.9 µM | CCCCCCCCNc1ncc(-c2ccc([N+](=O)[O-])cc2)[nH]1 | inactive | – | growth inhibition (GI) [7]: inactive
– | – | Nc1ncc(-c2ccc(F)cc2)[nH]1 | inactive | inactive | growth inhibition (GI) [3]: inactive; growth inhibition (GI) [15]: inactive
> 800 µM | 61.9 µM | CCCCCCCCCCCN1c2nccc[n+]2C[C@@]1(O)c1ccc(Cl)cc1.[Br-] | – | – | growth inhibition (GI) [14]: > 25%
22.4 µM | 139 µM | O[C@@]1(c2ccccc2)C[n+]2cccnc2N1C1CCCCC1 | Active | inactive | growth inhibition (GI) [8]: Active
– | – | Nc1ncc(-c2ccccc2)[nH]1 | inactive | inactive | growth inhibition (GI) [8]: inactive; growth inhibition (GI) [16]: inactive
3.1 µM | 41.8 µM | CCCCCCCCNc1ncc(-c2ccc(S(C)(=O)=O)cc2)[nH]1 | inactive | inactive | growth inhibition (GI) [7]: inactive; growth inhibition (GI) [12]: inactive
16.4 µM | 33 µM | O[C@@]1(c2ccc(Cl)cc2)C[n+]2cccnc2N1C1CCCCC1 | Active | inactive | growth inhibition (GI) [7]: Active; growth inhibition (GI) [8]: Active
10.2 µM | 3.1 µM | CCCCCNc1ncc(-c2ccc(Br)cc2)[nH]1 | inactive | inactive | growth inhibition (GI) [1]: Active; growth inhibition (GI) [9]: Active; growth inhibition (GI) [12]: inactive
56.1 µM | 170 µM | CNc1ncc(-c2ccc([N+](=O)[O-])cc2)[nH]1 | – | inactive | growth inhibition (GI) [8]: inactive
76.2 µM | 27.9 µM | O[C@@]1(c2ccc(Cl)cc2)C[n+]2cccnc2N1C1CCCCCC1 | Active | Active | growth inhibition (GI) [8]: Active
